Experimental data published in PMC4448975 (Pharmacology Research & Perspectives, 2015).
Values belong to the compound of their own block, whether it stands above or below them.

How the values were obtained:
human ADA2 = molecular target: T1, human ADA2 (Homo sapiens, UniProt Q9NZK5); test: Deamination of substrates in ADA2-expressing HEK293 cells; type: biochemical; details: compared with Mock cells; substance = substrate
T1 sequence (Q9NZK5 30-511): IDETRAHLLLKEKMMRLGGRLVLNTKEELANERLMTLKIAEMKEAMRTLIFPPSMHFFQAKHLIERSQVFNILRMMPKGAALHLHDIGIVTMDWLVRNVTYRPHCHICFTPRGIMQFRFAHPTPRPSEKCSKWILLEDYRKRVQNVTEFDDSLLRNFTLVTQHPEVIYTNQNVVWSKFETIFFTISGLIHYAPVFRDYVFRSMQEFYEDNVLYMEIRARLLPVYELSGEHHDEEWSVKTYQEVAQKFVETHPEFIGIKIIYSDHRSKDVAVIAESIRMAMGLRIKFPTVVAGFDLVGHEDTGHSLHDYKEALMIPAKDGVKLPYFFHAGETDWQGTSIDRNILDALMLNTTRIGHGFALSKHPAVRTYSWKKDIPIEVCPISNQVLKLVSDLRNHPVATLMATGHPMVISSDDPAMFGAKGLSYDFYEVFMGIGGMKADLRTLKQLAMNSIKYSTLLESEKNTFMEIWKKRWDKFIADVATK

Jurkat cells = test: Cell viability; type: cell-based, human; details: 24 h, MTT
Method in brief: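 Jurkat cells kept in RPMI-1640 with 10% FBS, penicillin–streptomycin, NaHCO3 and glutamine at 37°C, 5% CO2. Cells were seeded at 1 × 10^4 per well. […] Viability was read by MTT kit. Mean ± SD of three independent determinations; ANOVA with Dunnett's test.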

[1] = molecular target: T2, ADA in human erythrocytes (Homo sapiens, UniProt P00813); test: Inhibition of ADA-catalyzed deamination of cordycepin in human erythrocytes; type: biochemical
T2 sequence (P00813 1-363): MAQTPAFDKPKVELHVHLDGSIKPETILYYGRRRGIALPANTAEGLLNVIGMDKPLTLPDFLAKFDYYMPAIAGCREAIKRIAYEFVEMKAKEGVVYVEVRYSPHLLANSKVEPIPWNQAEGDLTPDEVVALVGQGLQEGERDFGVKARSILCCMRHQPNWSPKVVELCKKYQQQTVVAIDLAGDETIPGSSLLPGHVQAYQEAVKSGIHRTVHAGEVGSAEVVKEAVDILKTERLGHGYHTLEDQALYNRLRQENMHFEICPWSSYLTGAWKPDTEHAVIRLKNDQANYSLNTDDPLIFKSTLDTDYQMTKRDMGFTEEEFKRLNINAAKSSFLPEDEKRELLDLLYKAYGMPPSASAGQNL
Method in brief: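 Human erythrocytes were incubated with cordycepin in 400 mmol/L sodium acetate buffer, pH 5.8, at 37°C after a 3 min preincubation. Inhibitors were present and cordycepin concentrations were varied. Reactions were stopped with acetonitrile and centrifuged. 3′-Deoxyinosine was quantified by reversed-phase HPLC (6% acetonitrile, 1.0 mL/min, 260 nm). Inhibition type and Ki were derived from Dixon plots.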

[2] = molecular target: T3, ADA in mouse erythrocytes (Mus musculus, UniProt P03958); test: Inhibition of ADA-catalyzed deamination in mouse erythrocytes; type: biochemical; details: for inhibition at 100 µM: read-out: inhibition of the enzyme activity (deamination of cordycepin)
T3 sequence (P03958 1-352): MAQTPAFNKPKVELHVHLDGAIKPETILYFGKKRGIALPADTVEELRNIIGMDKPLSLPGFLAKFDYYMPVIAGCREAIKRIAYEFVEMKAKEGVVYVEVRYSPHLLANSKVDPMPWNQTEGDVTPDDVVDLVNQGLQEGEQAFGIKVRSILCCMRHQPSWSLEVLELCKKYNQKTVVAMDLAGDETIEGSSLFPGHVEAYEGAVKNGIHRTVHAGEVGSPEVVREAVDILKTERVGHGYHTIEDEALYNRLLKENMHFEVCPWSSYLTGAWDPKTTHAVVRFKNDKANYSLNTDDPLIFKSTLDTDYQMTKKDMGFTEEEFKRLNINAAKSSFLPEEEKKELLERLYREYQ

[3] = molecular target: T4, ADA1 in Jurkat cell homogenates (Homo sapiens, UniProt P00813); test: Inhibition of cordycepin deamination in Jurkat cell homogenates; type: biochemical; details: substrate 100 μmol/L, inhibitor 50 μmol/L
T4 sequence (P00813 1-363): T2 sequence (P00813 1-363)

Structure (SMILES): Nc1ncnc2c1ncn2[C@H]1C[C@H](O)[C@@H](CO)O1 [2′-deoxyadenosine]
deamination activity toward the substrate in ADA2-expressing HEK293 cells (human ADA2): comparable to those in Mock cells

Structure (SMILES): Nc1ncnc2c1ncn2[C@@H]1O[C@H](CO)C[C@H]1O [Cordycepin, 3′-deoxyadenosine]
cell viability of the Jurkat cells (Jurkat cells; cordycepin alone): concentration-dependently decreased the cell viability

Structure (SMILES): C[C@@H]1O[C@@H](O[C@H]2[C@H](Oc3cc(O)c4c(c3)O[C@H](c3ccc(O)cc3)CC4=O)O[C@H](CO)[C@@H](O)[C@@H]2O)[C@H](O)[C@H](O)[C@H]1O [Naringin, naringin]
Ki [1]: 168 ± 22.4 µM
inhibition pattern against the cordycepin deamination ([1]; human erythrocytes, Dixon plot): competitively
Ki ([2]; mouse erythrocytes, substrate 2′-deoxyadenosine, Dixon plot): 197 µM
Ki ([2]; mouse erythrocytes, substrate adenosine, Dixon plot): 371 ± 10.1 µM
Ki ([2]; mouse erythrocytes, substrate cordycepin, Dixon plot): 58.8 ± 0.7 µM
inhibition of cordycepin deamination in the erythrocytes (in words) ([2]; erythrocytes, 100 μmol/L cordycepin, 100 μmol/L inhibitor, 37°C (Fig.4)): moderately inhibited
inhibition pattern against the cordycepin deamination ([2]; mouse erythrocytes, Dixon plot): competitive
inhibition at 100 µM [2]: 20%
inhibition of deamination of cordycepin in Jurkat cell homogenates [3]: moderately

Structure (SMILES): OC[C@H]1O[C@@H](n2cnc3c2NC=NC[C@H]3O)C[C@@H]1O [Pentostatin]
effect on the cytotoxic effect of cordycepin (Jurkat cells; Jurkat cells cotreated with cordycepin and 50 μmol/L inhibitor): stronger cytotoxicity

Structure (SMILES): Nc1ncnc2c1ncn2[C@@H]1O[C@H](CO)[C@@H](O)[C@H]1O [adenosine]
deamination activity toward the substrate in ADA2-expressing HEK293 cells (human ADA2): comparable to those in Mock cells

Structure (SMILES): O=c1c(O)c(-c2ccc(O)cc2)oc2cc(O)cc(O)c12 [kaempferol]
inhibition at 100 µM [2]: 0 to 10%

Other lines, results leading:

inhibition at 100 µM [2]: 0 to 10%
Structure (SMILES): O=c1c(O)c(-c2cc(O)c(O)c(O)c2)oc2cc(O)cc(O)c12 [myricetin]

inhibition at 100 µM [2]: 0 to 10%
Structure (SMILES): O=C1C[C@@H](c2ccc(O)cc2)Oc2cc(O)cc(O)c21 [naringenin]

inhibition at 100 µM [2]: 0 to 10%
Structure (SMILES): O=c1c(O)c(-c2ccc(O)c(O)c2)oc2cc(O)cc(O)c12 [quercetin]
